Most compounds without a hit are left out; they make up all but 2.7% or so of the library.
OXTR ag: agonists of human oxytocin receptor; P30559; CHO-OTR cells, Fluo-8 calcium fluorescence; normalized: DMSO 0%, oxytocin 100%; activation, % at 3 µM; hit rate 0.32% among 320,000; AID 2435;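 active means activation above the mean of all tested compounds plus 3 SD, cutoff set per screening run, cut at about 20% in these data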;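 further: peak over basal fluorescence ratio from a 100 s FLIPR kinetic read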
CHO parental Ca: signal in parental CHO cells, OX1R antagonist counter-screen. inhibition, % at 5.6 µM. parental CHO-K1, ATP-induced calcium, Fluo-8 fluorescence. AID 463079. hit rate 0.63% among 330,000;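 active means inhibition above that plate's mean sample inhibition plus 3 SD, cut at about 26% in these data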;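 further: 0% = ATP-challenged DMSO wells and 100% = DMSO wells without ATP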
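material = parental CHO cells | also added = ATP as calcium-mobilizing challenge | dosing = single point at 5.6 µM | detection = intracellular calcium via Fluo-8 no-wash fluorescent dye | read-out = % inhibition | benchmarks = low control ATP plus DMSO, high control DMSO only | repeats = one well per compound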
OX1R antag-1: OX1R (human) antagonism; O43613; OX1R-expressing cells, FRET antagonist read-out; inhibition, % at 6.6 µM; hit rate 1.8% among 330,000; in the data active means inhibition mostly above about 38%, no sharp cut-off; inactive means mostly below about 40%;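 further: 0% = agonist challenge alone and 100% = reference antagonist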
V1aR counter: V1a receptor agonism, counter-screen for OXTR agonists | CHO-V1R cells, Fluo-8 calcium fluorescence, agonist mode; 0% DMSO, 100% 3 nM vasopressin | activation, % at 3 µM | hit rate 0.25% among 320,000 | AID 2797;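 active means activation above the mean activation of all tested compounds plus 3 SD, per screening run, cut at about 20% in these data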;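 further: signal is peak over basal fluorescence ratio across a 100 second FLIPR read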
Target sequence (P37288 whole entry, looked up): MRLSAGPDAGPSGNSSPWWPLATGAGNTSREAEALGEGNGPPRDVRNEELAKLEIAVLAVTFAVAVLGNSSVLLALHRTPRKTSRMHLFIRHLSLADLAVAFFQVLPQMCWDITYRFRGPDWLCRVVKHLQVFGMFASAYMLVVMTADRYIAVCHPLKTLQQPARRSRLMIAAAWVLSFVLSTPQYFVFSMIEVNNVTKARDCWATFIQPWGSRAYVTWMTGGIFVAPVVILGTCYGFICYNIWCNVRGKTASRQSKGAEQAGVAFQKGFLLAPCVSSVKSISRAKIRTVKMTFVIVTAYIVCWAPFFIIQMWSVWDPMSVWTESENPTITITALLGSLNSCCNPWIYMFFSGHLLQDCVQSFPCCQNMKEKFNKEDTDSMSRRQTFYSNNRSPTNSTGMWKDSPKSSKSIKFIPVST
OXTR potentiator: potentiators of human oxytocin receptor | CHO-OTR cells, Fluo-8 calcium fluorescence, potentiator mode; 0% = oxytocin EC15, 100% = EC100 | activation, % at 3 µM | hit rate 0.061% among 320,000 | AID 2445 | P30559;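 active means activation above that plate's cutoff, the mean activation of tested compounds plus 3 SD, cut at about 6.6% in these data, passing the limit was not always enough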;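 further: 100% uses oxytocin at 75 nM as the full agonist control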
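Assay system: CHO cell line stably expressing human OTR. Reagent: EC15 oxytocin agonist. Dosing: single dose, 3.0 µM nominal final compound concentration. Timing: compound 6 min at room temperature before oxytocin, 100 s read. Signal: kinetic Fluo-8 calcium fluorescence. Controls: oxytocin EC15 low and EC100 high.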
OX1R antag-2: antagonists of human orexin 1 receptor; CHO/OX1R cells, Fluo-8 calcium fluorescence, orexin A; hit rate 0.43% among 330,000; AID 434989; inhibition, % at 5 µM;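 active means inhibition above its plate's threshold, mean inhibition of all tested compounds on the plate plus 3 SD, cut at about 37% in these data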;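 further: 0% = orexin A challenge wells and 100% = SB-334867-A antagonist wells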
OX1R HTRF conf: confirmation of human orexin 1 receptor antagonists, HTRF format | shares compounds with OX1R antag-1 | OX1R-expressing cells, HTRF antagonist assay | inhibition, % at 6.6 µM | hit rate 49% among 1,800 | AID 492964; in the data active means inhibition above about 55%;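 further: CHO cells expressing OX1R stimulated with orexin A at about EC80; 0% = agonist challenge alone and 100% = reference antagonist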
CHO-K1 HTRF cnt: counter-screen: parental CHO-K1 HTRF response; shares compounds with OX1R antag-1; parental CHO-K1 cells, HTRF counterscreen; inhibition, % at 6.6 µM; hit rate 48% among 1,800; AID 493232; in the data active means inhibition above about 17%;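 further: 0% = agonist challenge with vehicle and 100% = vehicle alone without agonist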
Numbers without * were called inactive; / = not tested or not shown.

SMILES	OXTR ag	CHO parental Ca	OX1R antag-1	V1aR counter	OXTR potentiator	OX1R antag-2	OX1R HTRF conf	CHO-K1 HTRF cnt
CCCN(CC(=O)Nc1ccccc1C)C(=O)CC(NC(=O)c1ccccc1)c1ccccc1 (stereo unspecified)	1	-18	8	1	-5	-8	/	/
O=C(NCCN1C(=O)S/C(=C\c2ccc(Cl)c([N+](=O)[O-])c2)C1=O)C1=COCCO1	11	-3	83*	10	-14	-2	48	57*
Cc1csc(Nc2nc(N)c(C(=O)Nc3ccccc3)o2)n1	-2	-3	11	1	-2	-25	/	/
O=S(=O)(NCc1cccs1)c1ccc(Br)cc1	-3	-14	14	-2	-2	4	/	/
COc1cccc(C(=O)NC2CC3CCCC(C2)N3CC(=O)Nc2ccccc2C(F)(F)F)c1 (stereo unspecified)	-2	-19	90*	0	-10	8	89*	6
Cc1cc(C(=O)CN2C(=O)NC(C)(c3cc(F)ccc3F)C2=O)c(C)n1C1CC1 (stereo unspecified)	10	-16	4	9	-11	-12	/	/
CCC(=O)OCCNc1cc(SCCC(=O)OC)c2nonc2c1[N+](=O)[O-]	-1	-2	84*	1	-12	-20	59*	78*
O=[N+]([O-])c1ccc(C2=Nn3cnnc3SC2)cc1	0	-8	88*	1	-6	-30	58*	93*
O=C1c2cc(S(=O)(=O)N(CCO)CCO)ccc2-c2ccc(S(=O)(=O)N(CCO)CCO)cc21	-1	3	111*	1	-10	-6	71*	72*
O=C(CCNC(=O)c1ccc([N+](=O)[O-])cc1)N/N=C/c1ccc(F)cc1	-1	7	78*	-2	0	-27	24	27*
CCSc1c(C(=O)NC)ccc2c1C(=O)c1ccccc1C2=O	0	-4	91*	0	3	-14	58*	92*
O=C(Nc1cc(S(=O)(=O)N2CCCCC2)ccc1O)c1ccccc1NS(=O)(=O)c1ccc(F)c(F)c1	0	-17	83*	5	-11	12	42	2
Cc1cccn2c(=O)c3cc(C#N)c(=N)n(CCCN4CCOCC4)c3nc12	-1	-16	144*	0	4	-67	40	64*
COc1ccc(CSCC(=O)N/N=C/c2ccc(OCC(=O)NCc3ccco3)cc2)cc1	2	9	32	2	-18	15	/	/
c1cncc(-c2nnc(-c3cccnc3)nn2)c1	0	-6	88*	-1	-9	-2	39	28*
O=C(Nc1ccc([N+](=O)[O-])cn1)c1cccnc1	0	-5	28	1	-2	-3	/	/
COc1ccc(/C=C2\OC(=O)c3c(OC)cccc32)cc1OC	-2	-17	78*	-1	-12	-17	66*	3
CC(=O)n1cc(/C=N/NC(=O)c2cccc(O)c2)c2ccccc21	-2	-16	2	0	-6	-10	/	/
COc1ccc(C(CNC(=O)c2ccc(Cl)c(NC(=O)c3cccs3)c2)N2CCCC2)cc1 (stereo unspecified)	2	-26	26	0	-2	-45	/	/
CCCN(C#N)c1nc(NCC)nc(NC(C)C)n1	-1	-18	48	-1	-7	-28	/	/
CCN(CC)c1nc(C(F)(F)F)nc2c1nnn2Cc1ccccc1	0	-15	6	1	-2	-46	/	/
Cc1ccc(CNC(=O)c2ccc(C)c(S(=O)(=O)N3CCCCC3)c2)cc1	-2	-23	-3	0	-11	4	/	/
CC(C)CC(N)C(=O)OCc1ccc([N+](=O)[O-])cc1 (stereo unspecified)	1	-4	16	1	-4	-10	/	/
CC(C)(C)c1ccc(C(=O)O[C@H]2[C@H](Cc3ccccc3)NS(=O)(=O)[C@H]3C[C@@H]4C=C[C@]23O4)cc1	0	-29	9	1	1	-1	/	/
CC(C(=O)NCCN1C(=O)S/C(=C\c2cccnc2)C1=O)N1C(=O)c2ccccc2C1=O (stereo unspecified)	-1	-14	79*	-1	-6	-34	64*	40*
SMILES	OXTR ag	CHO parental Ca	OX1R antag-1	V1aR counter	OXTR potentiator	OX1R antag-2	OX1R HTRF conf	CHO-K1 HTRF cnt
O=C1CCCC(O)=C1N=Nc1ccc2c(c1)OCO2	1	-8	81*	0	-3	-5	50	58*
O=C(NCCO)c1ccc2nc(-c3ccco3)c(-c3ccco3)nc2c1	0	-3	109*	1	-2	-7	38	58*
CCn1c(=O)c(C(=O)CN(C)CC(=O)Nc2cccc(F)c2)c(N)n(Cc2ccccc2)c1=O	2	-20	6	2	-8	-14	/	/
CCCc1c(C(=O)N/N=C/c2sccc2C)nnn1-c1nonc1N	1	4	16	4	-5	-6	/	/
CCOC(=O)c1c(C)[nH]c(C(=O)COc2ccc3ccc(=O)oc3c2)c1C	2	-21	1	1	0	-8	/	/
CN(C(=O)CSc1nc2ccc([N+](=O)[O-])cc2s1)C1CCS(=O)(=O)C1 (stereo unspecified)	3	-8	83*	2	-2	-5	70*	40*
COCCNCC(=O)Nc1ccc(C)c(S(=O)(=O)N2CCCCC2)c1	-1	-17	100*	1	-9	-37	17	6
CCn1c(C)nc2cc(-c3nc4n(n3)Cc3ccccc3-4)ccc21	0	8	88*	1	-25	-12	81*	9
CNC(=O)c1c(NC(=O)c2ccco2)sc2c1CCC2	-1	7	78*	-2	-9	-14	45	1
COC(=O)c1sccc1NC(=O)COc1ccccc1Cl	-2	-35	79*	0	-10	-101	56*	6
CCOC(=O)c1c(N)n(CCOC(=O)c2cccs2)c2nc3ccccc3nc12	5	-11	78*	5	-13	-3	56*	7
CCOc1ccc2oc(C(=O)NNC(=O)c3ccccc3O)c(C)c2c1	0	-4	4	1	-14	-29	/	/
COC(=O)COc1ccc(S(=O)(=O)NCc2ccc3c(c2)OCO3)cc1	6	-3	-5	6	-12	-6	/	/
C[C@H](CO)N1C[C@H](C)[C@@H](CN(C)C)Oc2c(NS(=O)(=O)c3cccs3)cccc2C1=O	1	-8	-2	1	-3	14	/	/
O=C(NCCCCc1ccccc1)C1CC(c2ccccc2C(F)(F)F)=NO1 (stereo unspecified)	-1	-20	12	1	4	-23	/	/
COC(=O)c1c(NC(=O)c2ccco2)sc2c1C(C(=O)OC)CC2 (stereo unspecified)	-1	-29	80*	0	-12	-1	62*	-6
